Experimental data from ChEMBL document CHEMBL1139934, “Synthesis and biological activity of imidazopyridine anticoccidial agents: part I” (Eur J Med Chem, 2007).

Columns and labels:
Eimeria tenella [1] = assay: Anticococcidal activity against Eimeria tenella in Chick assessed as reduction in oocyte at 25 ppm relative to control; type: functional; parameters: scale not given: the % may be the effect or the level left
Outline: (§1)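 Expanded Mini-Assay Coccidiosis (ExMAC) in chickens infected with E. tenella, E. acervulina, E. mitis and E. maxima. Compound given in the feed at the stated ppm. Efficacy for each species is scored 0 to 4 from the percent oocyst reduction relative to an untreated control. Where a compound was tested more than once, all values are reported.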

Eimeria maxima [2] = assay: Anticococcidal activity against Eimeria maxima in Chick assessed as reduction in oocyte at 25 ppm relative to control; type: functional; parameters: scale not given: the % may be the effect or the level left; outline: as §1
Eimeria acervulina [3] = assay: Anticococcidal activity against Eimeria acervulina in Chick assessed as reduction in oocyte at 25 ppm relative to control; type: functional; parameters: scale not given: the % may be the effect or the level left; outline: as §1
[4] = biological target: cGMP-dependent protein kinase (Eimeria tenella) (UniProt Q8MMZ8); assay: Inhibition of Eimeria tenella cGMP-dependent protein kinase at 100 nM by Ten_K assay
Eimeria mitis [5] = assay: Anticococcidal activity against Eimeria mitis in Chick assessed as reduction in oocyte at 25 ppm relative to control; type: functional; parameters: scale not given: the % may be the effect or the level left; outline: as §1
Eimeria maxima [6] = assay: Anticococcidal activity against Eimeria maxima in Chick assessed as reduction in oocyte at 50 ppm relative to control; type: functional; parameters: scale not given: the % may be the effect or the level left; outline: as §1
Eimeria mitis [7] = assay: Anticococcidal activity against Eimeria mitis in Chick assessed as reduction in oocyte at 50 ppm relative to control; type: functional; parameters: scale not given: the % may be the effect or the level left; outline: as §1
Eimeria tenella [8] = assay: Anticococcidal activity against Eimeria tenella in Chick assessed as reduction in oocyte at 50 ppm relative to control; type: functional; parameters: scale not given: the % may be the effect or the level left; outline: as §1
[9] = biological target: cGMP-dependent protein kinase (Eimeria tenella, UniProt Q8MMZ8); assay: Inhibition of Eimeria tenella cGMP-dependent protein kinase by Ten_K assay
Outline: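 Ten_K (Tenella Kinase) assay measuring inhibition of E. tenella PKG enzyme activity. Result expressed as the concentration giving 50% inhibition (IC50, nM). Where a compound was tested more than once, all values are reported.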

Eimeria acervulina [10] = assay: Anticococcidal activity against Eimeria acervulina in Chick assessed as reduction in oocyte at 50 ppm relative to control; type: functional; parameters: scale not given: the % may be the effect or the level left; outline: as §1
Eimeria maxima [11] = assay: Anticococcidal activity against Eimeria maxima in Chick assessed as reduction in oocyte at 3.13 ppm relative to control; type: functional; parameters: scale not given: the % may be the effect or the level left; outline: as §1
Eimeria maxima [12] = assay: Anticococcidal activity against Eimeria maxima in Chick assessed as reduction in oocyte at 6.25 ppm relative to control; type: functional; parameters: scale not given: the % may be the effect or the level left; outline: as §1
Eimeria acervulina [13] = assay: Anticococcidal activity against Eimeria acervulina in Chick assessed as reduction in oocyte at 3.13 ppm relative to control; type: functional; parameters: scale not given: the % may be the effect or the level left; outline: as §1
Eimeria mitis [14] = assay: Anticococcidal activity against Eimeria mitis in Chick assessed as reduction in oocyte at 6.25 ppm relative to control; type: functional; parameters: scale not given: the % may be the effect or the level left; outline: as §1
Eimeria maxima [15] = assay: Anticococcidal activity against Eimeria maxima in Chick assessed as reduction in oocyte at 12.5 ppm relative to control; type: functional; parameters: scale not given: the % may be the effect or the level left; outline: as §1
Eimeria mitis [16] = assay: Anticococcidal activity against Eimeria mitis in Chick assessed as reduction in oocyte at 12.5 ppm relative to control; type: functional; parameters: scale not given: the % may be the effect or the level left; outline: as §1
Eimeria acervulina [17] = assay: Anticococcidal activity against Eimeria acervulina in Chick assessed as reduction in oocyte at 12.5 ppm relative to control; type: functional; parameters: scale not given: the % may be the effect or the level left; outline: as §1
Eimeria tenella [18] = assay: Anticococcidal activity against Eimeria tenella in Chick assessed as reduction in oocyte at 12.5 ppm relative to control; type: functional; parameters: scale not given: the % may be the effect or the level left; outline: as §1
Eimeria acervulina [19] = assay: Anticococcidal activity against Eimeria acervulina in Chick assessed as reduction in oocyte at 6.25 ppm relative to control; type: functional; parameters: scale not given: the % may be the effect or the level left; outline: as §1
Eimeria mitis [20] = assay: Anticococcidal activity against Eimeria mitis in Chick assessed as reduction in oocyte at 3.13 ppm relative to control; type: functional; parameters: scale not given: the % may be the effect or the level left; outline: as §1
Eimeria tenella [21] = assay: Anticococcidal activity against Eimeria tenella in Chick assessed as reduction in oocyte at 6.25 ppm relative to control; type: functional; parameters: scale not given: the % may be the effect or the level left; outline: as §1
Eimeria tenella [22] = assay: Anticococcidal activity against Eimeria tenella in Chick assessed as reduction in oocyte at 3.13 ppm relative to control; type: functional; parameters: scale not given: the % may be the effect or the level left; outline: as §1
Eimeria acervulina [23] = assay: Anticococcidal activity against Eimeria acervulina in Chick assessed as reduction in oocyte at 1.25 ppm relative to control; type: functional; parameters: scale not given: the % may be the effect or the level left; outline: as §1
Eimeria tenella [24] = assay: Anticococcidal activity against Eimeria tenella in Chick assessed as reduction in oocyte at 1.25 ppm relative to control; type: functional; parameters: scale not given: the % may be the effect or the level left; outline: as §1
Eimeria maxima [25] = assay: Anticococcidal activity against Eimeria maxima in Chick assessed as reduction in oocyte at 1.25 ppm relative to control; type: functional; parameters: scale not given: the % may be the effect or the level left; outline: as §1
Eimeria mitis [26] = assay: Anticococcidal activity against Eimeria mitis in Chick assessed as reduction in oocyte at 1.25 ppm relative to control; type: functional; parameters: scale not given: the % may be the effect or the level left; outline: as §1

Chain of cGMP-dependent protein kinase (Q8MMZ8 whole entry): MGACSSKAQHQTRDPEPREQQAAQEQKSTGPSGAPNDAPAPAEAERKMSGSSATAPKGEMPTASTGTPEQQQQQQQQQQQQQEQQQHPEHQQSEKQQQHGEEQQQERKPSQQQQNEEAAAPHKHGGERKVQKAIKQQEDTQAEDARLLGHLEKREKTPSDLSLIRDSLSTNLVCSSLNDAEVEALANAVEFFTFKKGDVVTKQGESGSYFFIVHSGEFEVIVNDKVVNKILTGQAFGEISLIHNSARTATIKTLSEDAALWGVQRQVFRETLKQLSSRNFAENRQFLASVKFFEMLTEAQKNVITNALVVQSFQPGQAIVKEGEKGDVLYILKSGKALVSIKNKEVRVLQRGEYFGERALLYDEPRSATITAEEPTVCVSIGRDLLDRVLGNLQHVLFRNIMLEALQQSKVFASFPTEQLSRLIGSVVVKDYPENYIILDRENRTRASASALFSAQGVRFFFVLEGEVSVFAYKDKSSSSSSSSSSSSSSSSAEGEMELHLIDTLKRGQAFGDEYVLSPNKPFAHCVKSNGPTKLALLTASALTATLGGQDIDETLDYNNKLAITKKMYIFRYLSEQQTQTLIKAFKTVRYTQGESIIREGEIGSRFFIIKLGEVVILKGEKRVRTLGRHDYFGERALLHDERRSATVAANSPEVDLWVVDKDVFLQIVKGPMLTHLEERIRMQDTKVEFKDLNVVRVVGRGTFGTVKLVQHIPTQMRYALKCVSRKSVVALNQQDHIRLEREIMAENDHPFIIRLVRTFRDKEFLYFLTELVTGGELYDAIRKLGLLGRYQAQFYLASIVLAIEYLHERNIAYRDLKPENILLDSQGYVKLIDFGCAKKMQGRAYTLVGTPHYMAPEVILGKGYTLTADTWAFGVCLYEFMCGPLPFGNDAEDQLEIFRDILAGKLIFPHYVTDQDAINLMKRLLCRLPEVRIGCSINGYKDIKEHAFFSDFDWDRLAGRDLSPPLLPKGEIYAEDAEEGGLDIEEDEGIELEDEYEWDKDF
Chain of cGMP-dependent protein kinase (Eimeria tenella) (Q8MMZ8 2-1003 limits assumed): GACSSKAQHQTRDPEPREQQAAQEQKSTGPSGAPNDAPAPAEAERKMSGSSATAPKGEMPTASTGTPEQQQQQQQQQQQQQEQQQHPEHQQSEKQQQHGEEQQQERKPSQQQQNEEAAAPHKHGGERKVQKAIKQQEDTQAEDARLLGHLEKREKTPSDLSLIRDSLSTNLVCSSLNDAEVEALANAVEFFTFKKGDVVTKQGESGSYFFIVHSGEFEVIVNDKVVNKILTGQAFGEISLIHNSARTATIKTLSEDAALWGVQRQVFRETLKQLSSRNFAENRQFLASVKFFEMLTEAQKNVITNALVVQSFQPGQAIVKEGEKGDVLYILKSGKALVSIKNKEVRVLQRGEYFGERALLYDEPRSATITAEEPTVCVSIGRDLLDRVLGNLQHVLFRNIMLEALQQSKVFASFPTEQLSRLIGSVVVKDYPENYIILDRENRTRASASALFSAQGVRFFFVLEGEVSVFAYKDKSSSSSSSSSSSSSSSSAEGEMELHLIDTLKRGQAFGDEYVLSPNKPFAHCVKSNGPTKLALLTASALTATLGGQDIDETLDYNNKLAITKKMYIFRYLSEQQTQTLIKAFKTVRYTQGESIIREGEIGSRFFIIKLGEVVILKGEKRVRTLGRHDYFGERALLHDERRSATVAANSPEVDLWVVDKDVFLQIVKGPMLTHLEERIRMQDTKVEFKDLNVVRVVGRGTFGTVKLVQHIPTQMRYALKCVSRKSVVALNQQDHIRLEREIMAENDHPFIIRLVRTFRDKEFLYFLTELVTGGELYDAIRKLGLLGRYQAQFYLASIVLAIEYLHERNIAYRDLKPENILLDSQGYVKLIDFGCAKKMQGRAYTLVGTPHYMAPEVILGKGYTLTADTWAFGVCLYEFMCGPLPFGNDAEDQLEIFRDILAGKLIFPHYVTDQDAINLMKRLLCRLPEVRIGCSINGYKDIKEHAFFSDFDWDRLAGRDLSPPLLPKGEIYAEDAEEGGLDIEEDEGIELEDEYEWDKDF

IC50 [9] [nM] | Compound | Activity (Eimeria tenella [1]) [%] | Activity (Eimeria maxima [2]) [%] | Activity (Eimeria acervulina [3]) [%] | Activity (Eimeria mitis [5]) [%] | Activity (Eimeria maxima [12]) [%] | Activity (Eimeria mitis [14]) [%] | Activity (Eimeria maxima [15]) [%] | Activity (Eimeria mitis [16]) [%] | Activity (Eimeria acervulina [17]) [%] | Activity (Eimeria tenella [18]) [%] | Activity (Eimeria acervulina [19]) [%] | Activity (Eimeria tenella [21]) [%] | also measured
 | CN(C)Cc1ccn2c(-c3ccnc(NS(=O)(=O)Cc4ccccc4)n3)c(-c3ccc(F)cc3)nc2c1 | <50 | <50 | <50 | <50 |  |  |  |  |  |  |  |  | inhibition [4]: 40%
2.14 | CCCCNc1nccc(-c2c(-c3ccc(F)cc3)nc3cc(CN(C)C)ccn23)n1 |  |  |  |  |  |  |  |  |  |  |  |  | Activity (Eimeria maxima [6]): <50%; Activity (Eimeria mitis [7]): <50%; Activity (Eimeria tenella [8]): <50%; Activity (Eimeria acervulina [10]): <50%
0.52 | CN(C)Cc1ccn2c(-c3ccnc(N)n3)c(-c3c(F)cc(F)cc3F)nc2c1 | 80 | 100 | 80 | <50 | 50 | 50 | 80 | <50 | 80 | 80 | 50 | <50 | Activity (Eimeria maxima [11]): 80%; Activity (Eimeria acervulina [13]): <50%; Activity (Eimeria mitis [20]): 50%; Activity (Eimeria tenella [22]): 50%
0.064 | CN(C)Cc1ccn2c(-c3ccnc(NCC4CC4)n3)c(-c3ccc(F)cc3)nc2c1 | 80 | 80 | 80 | 80 | 80 | <50 | 80 | 80 | 80 | 80 | 80 | <50 | 
0.08 | CN(C)Cc1ccn2c(-c3ccnc(NC4CC4)n3)c(-c3ccc(F)cc3)nc2c1 | 80 | 80 | 80 | 80 | 80 | <50 | 80 | 50 | 80 | 80 | 80 | <50 | 
0.23 | CN(C)Cc1ccn2c(-c3nc(N)ncc3F)c(-c3ccc(F)cc3)nc2c1 | 80 | 100 | 100 | 50 | <50 | <50 |  |  |  |  | 50 | 80 | Activity (Eimeria acervulina [23]): 100%; Activity (Eimeria tenella [24]): 80%; Activity (Eimeria maxima [25]): <50%; Activity (Eimeria mitis [26]): <50%
0.25 | COCCNc1nccc(-c2c(-c3ccc(F)cc3)nc3cc(CN(C)C)ccn23)n1 | 80 | 80 | 80 | <50 | 50 | <50 | 80 | <50 | 80 | 80 | <50 | <50 | 
0.09 | CN(C)Cc1ccn2c(-c3ccnc(NCc4cccc(F)c4)n3)c(-c3ccc(F)cc3)nc2c1 | 50 | 80 | 80 | 50 | <50 | <50 | 80 | <50 | 50 | <50 | <50 | <50 | 
0.23 | Cc1cnc(N)nc1-c1c(-c2ccc(F)cc2)nc2cc(CN(C)C)ccn12 | 80 | 80 | 80 | 80 | 80 | <50 | 80 | 80 | <50 | 80 | <50 | <50 | 
